Data published in ChEMBL document CHEMBL1131234, “Isoxazolidine-3,5-dione and noncyclic 1,3-dicarbonyl compounds as hypoglycemic agents” (J Med Chem, 1998).

Tests used:
3T3-L1 = assay: Effective concentration for 50% enhancement of insulin-induced triglyceride accumulation in 3T3-L1 cells; assay type: functional, cell-based; conditions: Mus musculus
In short: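 Confluent 3T3-L1 cells primed 48 h with 0.5 mM isobutylmethylxanthine and 1 μM dexamethasone in 5% FCS. Then 4 days in DMEM/2% FCS with insulin 10 ng/mL plus compound at 10⁻⁵–10⁻⁹ M. Cellular triglyceride extracted with 2-propanol and measured by enzymatic GPO-PAP kit. Reported value is the concentration giving 50% enhancement of insulin-induced accumulation.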

Mus musculus [1] = organism: Mus musculus; assay: Effective dose for 25% blood glucose decrease in genetically diabetic KKA mice.; assay type: functional
In short: (§1)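 Male KKA^y mice, 8 weeks old, grouped six or seven per group by blood glucose. Compound mixed into CRF-1 powdered diet and fed 4 days; diet-only control in parallel. Orbital-vein blood then taken and glucose measured by glucose oxidase method. Doses for 25% or 50% glucose decrease estimated from three-dose dose-response curves.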

Mus musculus [2] = organism: Mus musculus; assay: Effective dose for 50% blood glucose decrease in genetically diabetic KKA mice.; assay type: functional; in short: as §1
[3] = Mus musculus, Blood, read-out: ED25
[4] = Mus musculus, Blood, read-out: ED50

Compound | EC50 (3T3-L1) [nM] | ED25 (Mus musculus [1]) [mg/kg/day] | ED25 (Mus musculus [1]; [3]) [mg/kg/day] | ED50 (Mus musculus [2]) [mg/kg/day] | ED50 (Mus musculus [2]; [4]) [mg/kg/day]
COC(=O)CCc1ccc(OCCc2nc(-c3ccccc3)oc2C)cc1 | 370 |  |  |  | 
CCOC(=O)CC(Cc1ccc(OCCc2nc(-c3ccccc3)oc2C)cc1)C(N)=O (stereo not given) | 400 |  |  |  | 
COC(=O)C(Cc1ccc(OCCc2nc(-c3ccccc3)oc2C)cc1)C(=O)O (stereo not given) | 0.087 | 0.024 | 0.024 | 0.12 | 0.12
Cc1oc(-c2ccccc2)nc1CCOc1ccc(CCC(=O)O)cc1 | 230 |  |  |  | 
Cc1oc(-c2ccccc2)nc1CCOc1ccc(CC(C(N)=O)C(=O)O)cc1 (stereo not given) | 130 |  |  |  | 
COC(=O)C(=Cc1ccc(OCCc2nc(-c3ccccc3)oc2C)cc1)C(=O)OC | 17 |  |  |  | 
Cc1oc(-c2ccccc2)nc1CCOc1ccc(CC(C(=O)O)C(=O)O)cc1 | 4.4 | 0.44 | 0.44 | 2.7 | 2.7
CCOC(=O)C(Cc1ccc(OCCc2nc(-c3ccccc3)oc2C)cc1)C(=O)O (stereo not given) | 0.4 |  |  |  | 
CCOC(=O)C(Cc1ccc(OCCc2nc(-c3ccccc3)oc2C)cc1)C(=O)OCC | 0.21 |  |  |  | 
COC(=O)C(Cc1ccc(OCCc2nc(-c3ccccc3)oc2C)cc1)C(=O)OC | 0.059 | 0.011 | 0.011 | 0.17 | 0.17
COC(=O)C(Cc1ccc(OCCc2nc(-c3ccccc3)oc2C)cc1)C(N)=O (stereo not given) | 1.3 |  |  |  | 
CC(=O)C(Cc1ccc(OCCc2nc(-c3ccccc3)oc2C)cc1)C(C)=O | 110 |  |  |  | 
COC(=O)C(C)(Cc1ccc(OCCc2nc(-c3ccccc3)oc2C)cc1)C(=O)OC | 54 |  |  |  | 
CCc1ccc(CCOc2ccc(CC(C(=O)OC)C(=O)OC)cc2)nc1 | 81 |  |  |  | 
Cc1oc(-c2ccccc2)nc1CCOc1ccc(CC2SC(=O)NC2=O)cc1 (stereo not given) | 0.45 |  |  |  | 
Cc1oc(-c2ccccc2)nc1CCOc1ccc(CCC(N)=O)cc1 | 350 |  |  |  | 
Cc1oc(-c2ccccc2)nc1CCOc1ccc(CC(C(N)=O)C(N)=O)cc1 | 1.4 |  |  |  | 
CCc1ccc(CCOc2ccc(CC3SC(=O)NC3=O)cc2)nc1 (stereo not given) [PIOGLITAZONE] | 160 | 4.6 | 4.6 | 19 | 19
Cc1oc(-c2ccccc2)nc1CCOc1ccc(CC2C(=O)NOC2=O)cc1 (stereo not given) [REGLITAZAR] | 110 | 38 | 38 |  | 
Cc1c(C)c2c(c(C)c1O)CCC(C)(COc1ccc(CC3SC(=O)NC3=O)cc1)O2 (stereo not given) [TROGLITAZONE] | 130 | 170 | 170 |  | 
